14 compounds from ChEMBL document CHEMBL4414678, “Structure Determination, Functional Characterization, and Biosynthetic Implications of Nybomycin Metabolites from a Mining Reclamation Site-Associated Streptomyces” (J Nat Prod, 2019) can be followed below.

The test system of data set [1] is Mycolicibacterium aurum. Briefly: Antibacterial activity against Mycobacterium aurum ATCC 23366 after 16 to 48 hrs. The data set is classed as functional. Summed up:
(§1)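 MIC determined against each bacterial strain after 16–48 h incubation, in triplicate. DMSO vehicle was the negative control, and kanamycin and ampicillin were the positive controls.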

Data set [2] concerns PC-3. Kind of data set: Antiproliferative activity against human PC3 cells assessed as reduction in cell viability after 72 hrs by alamar blue assay. The data set is classed as functional, cell-based. The settings on record: PC-3, 72 h. Summed up: (§2)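 Cancer cell viability measured after 72 h exposure, in triplicate, and EC50/IC50 derived. DMSO served as the negative control. Positive controls were actinomycin D at 20 μM and H2O2 at 2 mM, each taken as 0% viable cells.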

Data set [3] relates to Salmonella enterica. Briefly: Antibacterial activity against Salmonella enterica ATCC 10708 after 16 to 48 hrs. It counts as functional. Summed up: as §1
Data set [4] concerns Bacillus subtilis. Briefly: Antibacterial activity against Bacillus subtilis ATCC 6633 after 16 to 48 hrs. The data set is classed as functional. Summed up: as §1
Data set [5] deals with Staphylococcus aureus. Kind of data set: Antibacterial activity against Staphylococcus aureus ATCC 6538 after 16 to 48 hrs. The data set is classed as functional. Summed up:
as §1

The subject of data set [6] is A549. Kind of data set: Antiproliferative activity against human A549 cells assessed as reduction in cell viability after 72 hrs by alamar blue assay. The data set is classed as functional, cell-based. The settings on record: A549, 72 h. Summed up: as §2
(Alamar Blue is a resazurin reagent that responds to reducing activity.)

The test system of data set [7] is Saccharomyces cerevisiae. Kind of data set: Antifungal activity against Saccharomyces cerevisiae ATCC 204508 after 16 to 48 hrs. It counts as functional. An outline of the steps: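 MIC determined against the S. cerevisiae strain after 16–48 h incubation, in triplicate. DMSO vehicle was the negative control and amphotericin B the positive control.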
Data set [8] has as its system Micrococcus luteus. Briefly: Antibacterial activity against Micrococcus luteus ATCC 15307 after 16 to 48 hrs. It counts as functional. Summed up: as §1
For data set [9], the system named is Escherichia coli. Briefly: Antibacterial activity against Escherichia coli ATCC 12435 after 16 to 48 hrs. It counts as functional. Summed up:
as §1

Data set [10] relates to Ambystoma mexicanum. Briefly: Toxicity in axolotl embryo at 1 uM after 7 days by tail regeneration assay. The data set is classed as organism-based. Particulars: in vivo, 168 h. An outline of the steps: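 Axolotl embryos (Ambystoma Genetic Stock Center) had the tail amputated and were exposed to 1 μM compound. Regeneration, judged by a rounded tail tip, was scored at 7 days post-amputation. DMSO vehicle was the negative control and geldanamycin the positive control.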

The subject of data set [11] is PC-3. Briefly: Antiproliferative activity against human PC3 cells assessed as cell viability at 20 uM after 72 hrs by alamar blue assay relative to control. The data set is classed as functional. Particulars: PC-3, 72 h, read-out: Activity.
Data set [12] relates to A549. Kind of data set: Antiproliferative activity against human A549 cells assessed as cell viability at 20 uM after 72 hrs by alamar blue assay relative to control. The data set is classed as functional. The settings on record: A549, 72 h, read-out: Activity.
The target in data set [13] is Eukaryotic translation initiation factor 4E-binding protein 1 (Homo sapiens) (UniProt Q13541). Kind of data set: Inhibition of 4E-BP1 phosphorylation in human HCT116 cells at 1 uM after 6 hrs by Western blot analysis. The data set is classed as cell-based. An outline of the steps:
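HCT116 cells treated for 6 h with compound at 1 or 2 μM, or with DMSO as negative control. Lysates analysed by Western blot for phosphorylated 4E-BP1 alongside related proteins.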

Converted amounts (≈) assume the structure as drawn. The source made the active and inactive calls. The calls are words filed in the database; no cut-off is given here. Starred links: 1 amine or outer side, 2 acyl side, 3 side chain; linkers in the order of their positions; H or OH if unused. Positions of bridges follow the written chain, without caps; N, C: chain ends. Non-standard residues stand in square brackets, D forms with d. Residues, ends and D or L forms follow the SMILES beside them. Chains are numbered I, II in the order given. Actinocin(1to9) = Cc1c2oc3c(C)ccc(C(=O)[*:2])c3nc-2c(C(=O)[*:1])c(N)c1=O; NMeV = CN[C@H](C(=O)O)C(C)C; Sar = CNCC(=O)O

Chain of Eukaryotic translation initiation factor 4E-binding protein 1 (Homo sapiens) (Q13541 whole entry): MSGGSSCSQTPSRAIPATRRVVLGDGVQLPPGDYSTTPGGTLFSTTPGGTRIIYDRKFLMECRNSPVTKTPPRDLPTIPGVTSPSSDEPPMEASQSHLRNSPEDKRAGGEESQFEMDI

For orientation: MIC means the least concentration at which growth counts as inhibited. High values mean a less susceptible organism, low ones a more susceptible organism. The EC50 is the concentration at which the effect is half-maximal. For `COC(=O)c1cc2cc3c(c(O)c2c(=O)o1)O[C@]1(CC3)CC2=C(O1)C(=O)c1c(O)c(OC)cc(OC)c1C2=O`, the MIC in data set [1] was > 24 µM; in data set [3], > 24 µM; in data set [4] it was 12 µM (≈ 6.44 µg/mL); in data set [5], 12 µM (≈ 6.44 µg/mL); in data set [7], 12 µM (≈ 6.44 µg/mL); in data set [8], 6 µM (≈ 3.22 µg/mL). Moreover, in [9], the MIC is > 24 µM. Besides, the EC50 in data set [2] and in [6] was > 100 µM each time.

Turning to `COC(=O)c1cc2cc3c(c(O)c2c(=O)o1)O[C@]1(CC3)Cc2c(O)c3c(c(O)c2O1)C(=O)C(OC)=CC3=O`, the Activity entry in data set [10] is “Non-Toxic”. The MIC was 12 µM (≈ 6.27 µg/mL) in data set [1]; > 24 µM in data set [3]; 0.02 µM (≈ 0.0104 µg/mL) in data set [4]; 0.075 µM (≈ 0.0392 µg/mL) in data set [5]; 3 µM (≈ 1.57 µg/mL) in data set [7]; 0.15 µM (≈ 0.0784 µg/mL) in [8]. In data set [9], the MIC was > 24 µM. In addition, the EC50 in data set [2] and in data set [6] was > 100 µM each time.

As to `CC1(C)S[C@@H]2[C@H](NC(=O)[C@H](N)c3ccccc3)C(=O)N2[C@H]1C(=O)O` [AMPICILLIN], the MIC was determined as 25 µM (≈ 8.74 µg/mL) in data set [3], 12 µM (≈ 4.19 µg/mL) in [5], 25 µM (≈ 8.74 µg/mL) in [8] and 25 µM (≈ 8.74 µg/mL) in data set [9].

`Cc1cc(=O)[nH]c2c(O)c3c(cc12)c(CO)cc(=O)n3C`: the MIC in [1], in data set [3], in data set [4], in data set [5], in data set [7] and in data set [8] was > 24 µM in each case. Further, the minimum inhibitory concentration (MIC) in data set [9] was > 24 µM. The EC50 in [2] and in [6] was > 100 µM throughout.

For `Cc1cc(=O)n(C)c2c(O)c3c(cc12)c(C)cc(=O)n3C`, the MIC in [1] is > 24 µM; in [3] it was > 24 µM; in data set [4], 6 µM (≈ 1.71 µg/mL); in [5], 12 µM (≈ 3.41 µg/mL); in data set [7] it was > 24 µM; in data set [8] it was 12 µM (≈ 3.41 µg/mL). In addition, the MIC in data set [9] was > 24 µM. In addition, the EC50 in data set [2] came out at 1.14 µM; in [6], 15.2 µM.

Take `C[C@@H]1[C@H](O)[C@@H](C)/C=C/C=C/C=C/C=C/C=C/C=C/C=C/[C@H](O[C@@H]2O[C@H](C)[C@@H](O)[C@H](N)[C@@H]2O)C[C@@H]2O[C@](O)(C[C@@H](O)C[C@@H](O)[C@H](O)CC[C@@H](O)C[C@@H](O)CC(=O)O[C@H]1C)C[C@H](O)[C@H]2C(=O)O` [AMPHOTERICIN B]: the MIC in data set [7] was 2 µM (≈ 1.85 µg/mL).

In the case of `Cc1cc(=O)n2c3c(c4c(cc13)c(CO)cc(=O)n4C)OC2`, the MIC in [1] was > 24 µM; in data set [3], > 24 µM; in [4] it was 12 µM (≈ 3.58 µg/mL); in data set [5], > 24 µM; in [7], > 24 µM; in data set [8] it was 12 µM (≈ 3.58 µg/mL). Further, the MIC in data set [9] is > 24 µM. For the same compound, the concentration giving a half-maximal response (EC50) in [2] and in [6] was > 100 µM throughout.

As to `C/C=C/C=C/[C@H]1C[C@H](O)CCN1`, the MIC in data set [1], in data set [3], in data set [4], in data set [5], in [7] and in [8] was > 24 µM throughout. Further, the MIC in data set [9] is > 24 µM. In addition, the concentration giving a half-maximal response (EC50) in data set [2] and in [6] was > 100 µM in each case.

With `Cc1c2oc3c(C)ccc(C(=O)N[C@@H]4C(=O)N[C@H](C(C)C)C(=O)N5CCC[C@H]5C(=O)N(C)CC(=O)N(C)[C@@H](C(C)C)C(=O)O[C@@H]4C)c3nc-2c(C(=O)N[C@@H]2C(=O)N[C@H](C(C)C)C(=O)N3CCC[C@H]3C(=O)N(C)CC(=O)N(C)[C@@H](C(C)C)C(=O)O[C@@H]2C)c(N)c1=O` [DACTINOMYCIN] (I: T[dV]P[Sar][NMeV] / II: T[dV]P[Sar][NMeV]; ester I:1-I:C, II:1-II:C; linker I:N-II:N via Actinocin(1to9)), the viability at 20 µM in data set [11] and in data set [12] was 0% throughout.

For the compound `CO[C@H]1/C=C/O[C@@]2(C)Oc3c(C)c(O)c4c(O)c(c(/C=N/N5CCN(C)CC5)c(O)c4c3C2=O)NC(=O)/C(C)=C\C=C\[C@H](C)[C@H](O)[C@@H](C)[C@@H](O)[C@@H](C)[C@H](OC(C)=O)[C@@H]1C` [RIFAMPIN], the MIC in data set [1] amounted to 2 µM (≈ 1.65 µg/mL).

Take `Cc1cc(=O)n2c3c(c4c(cc13)c(C(=O)O)cc(=O)n4C)OC2`: the MIC in data set [1], in [3], in data set [4], in [5], in [7] and in [8] was > 24 µM each time. Also, the MIC in data set [9] is > 24 µM. The EC50 in [2] and in data set [6] was > 100 µM throughout.

As for `Cc1cc(=O)[nH]c2c1C(=O)c1c(C)cc(=O)n(C)c1C2=O`, the MIC was > 24 µM in [1]; > 24 µM in data set [3]; 12 µM (≈ 3.41 µg/mL) in data set [4]; 12 µM (≈ 3.41 µg/mL) in data set [5]; > 24 µM in [7]; 12 µM (≈ 3.41 µg/mL) in [8]. Also, the MIC in [9] is > 24 µM. The EC50 in data set [2] is 0.15 µM; in data set [6], 0.25 µM. Further, in [13], the inhibition result is “Active”.

Regarding `NC[C@H]1O[C@H](O[C@H]2[C@H](O)[C@@H](O[C@H]3O[C@H](CO)[C@@H](O)[C@H](N)[C@H]3O)[C@H](N)C[C@@H]2N)[C@H](O)[C@@H](O)[C@@H]1O` [KANAMYCIN], the minimum inhibitory concentration (MIC) in data set [3] was determined as 14 µM (≈ 6.78 µg/mL); in data set [4], 2 µM (≈ 0.969 µg/mL); in data set [5] it was 7.5 µM (≈ 3.63 µg/mL); in data set [8], 15 µM (≈ 7.27 µg/mL); in data set [9], 7.5 µM (≈ 3.63 µg/mL).

Regarding `COC(=O)c1cc2cc(CCc3cc4c(o3)C(=O)c3c(O)c(OC)cc(OC)c3C4=O)c(O)c(O)c2c(=O)o1`, the MIC is > 24 µM in data set [1]; > 24 µM in data set [3]; 0.4 µM (≈ 0.215 µg/mL) in [4]; 3 µM (≈ 1.61 µg/mL) in [5]; > 24 µM in data set [7]; 1.5 µM (≈ 0.805 µg/mL) in data set [8]. The MIC in data set [9] is > 24 µM. Besides, the concentration giving a half-maximal response (EC50) in data set [2] and in [6] was > 100 µM each time.
